# ABCB6 inh MLPCN = inhibitors of human ABC transporter ABCB6; hit rate 0.19% among 360,000; fluorescence ratio to DMSO, % at 10 µM; K562-ABCB6 porphyrin accumulation, flow cytometry, 1 h; stronger effect = lower value; Q9NP58;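 active = fluorescence ratio to DMSO below 75%, the collection mean minus 3 SD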;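 also: signal is porphyrin accumulated inside mitochondria; lower ratio means ABCB6 inhibition with less porphyrin fluorescence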
# DAGLB inhibitor = diacylglycerol lipase beta (human) inhibition; Q8NCG7; HEK293T DAGLB membrane lysate, EnzChek fluorogenic substrate; inhibition, % at 5.17 µM; hit rate 0.059% among 340,000; in the data active = inhibition above about 34%
# FGF22 binding = shifts melting point of recombinant human FGF22; Q9HCT0; activity (Tm shift, normalised), % at 9.99 µM; hit rate 1.5% among 340,000; AID 651658; recombinant FGF22 thermal shift, SYPRO orange fluorescence; percent of sucrose octasulfate shift, DMSO zero;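 active = mean Tm shift, scaled 0 neutral to 100 positive control, at about 1.3% or above, every replicate too, limit read from the data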
# Target sequence (Q9HCT0 whole entry, looked up): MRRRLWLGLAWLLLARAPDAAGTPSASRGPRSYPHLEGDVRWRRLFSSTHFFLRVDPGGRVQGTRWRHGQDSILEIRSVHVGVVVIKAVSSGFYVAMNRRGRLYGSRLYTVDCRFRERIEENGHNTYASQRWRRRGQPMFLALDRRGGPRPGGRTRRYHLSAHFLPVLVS
# Granule exo inh = lytic granule exocytosis inhibition; TALL-104 LAMP-1 surface exposure, flow cytometry; cells stimulated with thapsigargin and PMA; inhibition, % at 10 µM; hit rate 0.66% among 360,000;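 active = inhibition above about 55%, limit read from the data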
# VLA-4 inh = inhibition in a human VLA-4 binding assay. P13612. VLA-4 expressing cells, ligand binding flow cytometry. inhibition, % (about 7 µM as worked out from the volumes in the protocol). hit rate 0.2% among 330,000; in the data active = inhibition above about 50%
# MT1-MMP act inh = inhibitors of human MT1-MMP activation; HT1080 RFP-PRO-GFP cells, GFP/RFP ratio fluorescence, overnight; percent of plate control window, DMSO zero; GFP/RFP ratio change, % at 20 µM; P50281; hit rate 0.061% among 360,000;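 active = GFP/RFP ratio change of at least 30% with cell ATP level not reduced by more than half and red fluorescence within 50% of control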
#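 Test system: HT1080 RFP-PRO-GFP cells; Benchmarks: DMSO and RFP-L50D-GFP cell wells; Timing: cells overnight before dosing, compound overnight, 37 °C, 5% CO2; Compound: one 20 µM compound dose with 1% DMSO; Read-out: GFP/RFP fluorescence ratio.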
# Hits are given with their value; . = inactive; / = no result given. A selection: hits, their analogues and other compounds. The true share with any hit is near 2%.
SMILES,ABCB6 inh MLPCN,DAGLB inhibitor,FGF22 binding,Granule exo inh,VLA-4 inh,MT1-MMP act inh
OCCC1CN(CCCc2ccccc2)CCN1Cc1ccccc1 (centres undefined),.,.,.,.,.,.
CCCc1[nH]n(-c2ccc([N+](=O)[O-])cc2)c(=O)c1C=NCCc1c[nH]c2ccccc12,.,.,/,90,.,.
CNC[C@@H]1OCCCC[C@@H](C)Oc2ccc(NC(=O)Nc3ccc(C(F)(F)F)cc3)cc2C(=O)N([C@H](C)CO)C[C@H]1C,/,/,.,/,/,/
CCc1nnc(NS(=O)(=O)c2ccc(NC(=O)C(c3ccccc3)c3ccccc3)cc2)s1,.,.,1.5,.,.,.
COc1ccc(S(=O)(=O)Nc2ccc3c(c2)C(=O)N([C@@H](C)CO)C[C@@H](C)[C@@H](CN(C)Cc2ccc(C(F)(F)F)cc2)OCCCC[C@@H](C)O3)cc1,/,/,.,/,/,/
Cc1ccc(S(=O)(=O)NCCCCCC(=O)Nc2c(C)n(C)n(-c3ccccc3)c2=O)cc1,.,.,43.2,.,.,.
O=C(Nc1cccnc1)c1cc(Br)c(Br)s1,.,.,.,.,.,.
O=C(NCC1(c2ccccc2)CCCC1)c1ccccc1Br,.,.,.,.,.,.
Cc1ccccc1NS(=O)(=O)c1ccc2c(c1)CCC(=O)N2,.,/,.,.,/,.
O=C(NC1CCCc2ccccc21)c1ccc([N+](=O)[O-])cc1 (centres undefined),.,.,43,.,.,.
COc1ccc(S(=O)(=O)Nc2ccc3c(c2)CC(=O)N([C@@H](C)CO)C[C@@H](C)[C@@H](CN(C)C(=O)Nc2ccc4c(c2)OCO4)O3)cc1,/,/,.,/,/,/
COCCNC(=O)C[C@H]1CC[C@H]2[C@@H](COc3ccc(NC(=O)C4CCCC4)cc3C(=O)N2C)O1,/,/,.,/,/,/
COc1cc2c(c3ccccc13)CCCC2=O,.,.,43.2,.,/,.
C[C@@H]1CN([C@@H](C)CO)C(=O)c2cc(NC(=O)C3CCCCC3)ccc2O[C@@H](C)CCCCO[C@H]1CN(C)C(=O)c1ccccc1,/,/,29,/,/,/
Cc1ccc2nc(C)cc(C(=O)OCC(=O)Nc3c(C)n(C)n(-c4ccccc4)c3=O)c2c1,.,.,43,.,.,.
COc1cc(C(=O)N2CCN(c3ccccc3)CC2)c([N+](=O)[O-])cc1OC,.,.,43.5,.,.,.
CS(=O)(=O)N1CCc2cc(S(=O)(=O)N3CCCCC3)ccc21,.,.,42.9,.,.,.
N#CC(C#N)=C1C=CC=CN1/C(=C\c1ccco1)C(=O)c1ccc(Br)cc1,.,.,/,85.5,.,.
COc1ccc2c(c1)CC=C1C2CCC2(C)C(=O)C(=NO)CC12 (centres undefined),.,.,.,91,/,.
Cc1cc(N/N=C/c2ccc(Cl)cc2)nc(NCc2ccccc2)n1,.,.,1.6,.,.,.
COc1cc(Nc2c3ccccc3nc3ccccc23)cc(OC)c1OC,.,.,.,.,.,.
COc1cc(/C=C/C(=O)OCC(=O)Nc2cccc(F)c2)ccc1O,.,.,45,.,.,.
C[C@H](CO)N1C[C@H](C)[C@@H](CN(C)C(=O)NC2CCCCC2)OCCCC[C@H](C)Oc2ccc(NC(=O)Nc3cccc4ccccc34)cc2C1=O,/,/,.,/,/,/
CC(C)NC(=O)Nc1ccc2c(c1)C(=O)N([C@@H](C)CO)C[C@@H](C)[C@H](CN(C)Cc1ccc(C(=O)O)cc1)OCCCC[C@H](C)O2,/,/,1.6,/,/,/
Cc1cc(OCC(=O)Nc2ncn[nH]2)ccc1Cl,.,.,.,.,.,.
SMILES,ABCB6 inh MLPCN,DAGLB inhibitor,FGF22 binding,Granule exo inh,VLA-4 inh,MT1-MMP act inh
CCC(C)C(=O)Nc1ccc([N+](=O)[O-])cc1OC (centres undefined),.,.,43,.,.,.
CO[C@@H]1CN(C)C(=O)c2cc(NC(=O)C3CC3)ccc2OC[C@@H](C)N(C)C[C@H]1C,/,/,.,/,/,/
CCN(C(=O)CSc1nc2ccc(C)cc2[nH]1)C1CCS(=O)(=O)C1 (centres undefined),.,.,.,.,.,.
COc1ccc(S(=O)(=O)CC(=O)Nc2ccccc2Cl)cc1,.,.,43,.,.,.
Cc1cccc(C)c1NC(=O)Nc1ccc(S(N)(=O)=O)cc1,.,.,.,.,.,.
COC(=O)c1c(NC(=O)Cc2cccs2)sc(C)c1C,.,.,.,.,.,.
COc1ccc(S(=O)(=O)N(C)C[C@@H]2OCCCC[C@H](C)Oc3ccc(NC(=O)Cc4ccccc4)cc3C(=O)N([C@H](C)CO)C[C@@H]2C)cc1,/,/,.,/,/,/
CN1/C(=C\C=N\NC(=O)c2cccnc2)C(C)(C)c2ccccc21,.,.,.,.,.,.

# Screens: PubChem, several laboratories
